Assay [1] relates to PBL. Description: Ex-vivo induction of IL-23 production in human PBL at 100 uM after 72 hrs by ELISA. Type of assay: functional, cell-based. In short, it runs like this:
(§1)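 Human PBLs were isolated from heparinized venous blood of consenting volunteers aged 18–60 y on Ficoll-hypaque (1.077 g/mL). They were seeded at 5×10^5 cells/well in RPMI-1640, exposed to compound in DMSO, and held 72 h at 37 °C, 5% CO2. Supernatants were taken after centrifugation at 240 × g, and IL-2, IL-12 and IL-23 were measured by ELISA, in triplicate.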
On the technique in general: ELISA stands for enzyme-linked immunosorbent assay.

Assay [2] has as its system HEK293. The experiment in a line: Induction of cell proliferation of HEK293 cells assessed as proliferation rate at 100 uM measured up to 72 hrs by MTT assay. The format is functional. As to conditions: Homo sapiens, HEK293, 72 h; read-out: Activity.
Assay [3] has as its system PBL. Description: Ex-vivo induction of IL-12 production in human PBL at 100 uM after 72 hrs by ELISA. Type of assay: functional, cell-based. In short, it runs like this: as §1
The subject of assay [4] is PBL. Description: Immunostimulatory activity in human PBL assessed as increase in cell proliferation after 72 hrs by MTT assay. The format is functional, cell-based. In a few lines:
(§2)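 Ficoll-isolated human PBLs were plated at 2.5×10^6 cells/mL in RPMI-1640 at 37 °C, 5% CO2. After 3 h they were treated with 0, 10, 20, 50 or 100 µM compound in DMSO, with Con A at 1–20 µg/mL as reference mitogen. MTT was added at 72 h for 4 h, and formazan dissolved in DMSO was read at 570 nm. Proliferative index was taken as fold over untreated control, from three independent experiments.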
For orientation: Tetrazolium assays rely on reduction of a dye to a coloured formazan, in cell work by metabolically active cells.

Assay [5] relates to PBL. Description: Immunostimulatory activity in human PBL assessed as increase in cell proliferation […] after 72 hrs by MTT assay relative to control. The format is functional. In short, it runs like this: as §2
The nature of assay [6]: Immunostimulatory activity in Swiss albino mouse splenocytes assessed as increase in proliferation at 100 uM after 72 hrs by MTT assay relative to ConA. Type of assay: functional, Splenocyte. In a few lines: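 Splenocytes came from Swiss albino mice (23–25 g, 12 weeks). Erythrocytes were lysed in NH4Cl/KHCO3/EDTA buffer, pH 7.4. Cells were plated at 2.5×10^6 cells/mL in RPMI-1640 at 37 °C, 5% CO2, and compound (0–100 µM in DMSO) was added after 3 h. After 72 h, MTT was added for 4 h and formazan dissolved in DMSO was read at 570 nm. Con A (1–20 µg/mL) served as reference, and the index was expressed as fold over untreated control (1.0).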

Assay [7] concerns PBL. The experiment in a line: Ex-vivo induction of IL-2 production in human PBL at 100 uM after 72 hrs by ELISA relative to control. Type of assay: functional. In short, it runs like this:
as §1

Assay [8] has as its system PBL. The experiment in a line: Ex-vivo induction of IL-2 production in human PBL at 100 uM after 72 hrs by ELISA (reference value: 328 pg/ml). Type of assay: functional. In short, it runs like this: as §1
Assay [9] has as its target Prostaglandin G/H synthase 1 (Homo sapiens) (UniProt P23219). Description: Inhibition of COX1 in human PBL after 72 hrs by colorimetric method. As to conditions: concentration not given here.
In assay [10] the test system is Chorioallantoic membrane. Description: Pro-angiogenic activity in chicken chorioallantoic membrane assessed as dense blood vessel formation by measuring microvascular density at 20 uM after 12 days. Type of assay: functional. To be noted: Gallus gallus.
For assay [11], the system named is Cornea. Description: Pro-angiogenic activity in rat cornea assessed as vascularization by measuring microvascular density at 20 ug after overnight incubation. The format is functional.

Calls of active or inactive are those of the source. No cut-off for these calls is given here.

Prostaglandin G/H synthase 1 (Homo sapiens), sequence (P23219 whole entry): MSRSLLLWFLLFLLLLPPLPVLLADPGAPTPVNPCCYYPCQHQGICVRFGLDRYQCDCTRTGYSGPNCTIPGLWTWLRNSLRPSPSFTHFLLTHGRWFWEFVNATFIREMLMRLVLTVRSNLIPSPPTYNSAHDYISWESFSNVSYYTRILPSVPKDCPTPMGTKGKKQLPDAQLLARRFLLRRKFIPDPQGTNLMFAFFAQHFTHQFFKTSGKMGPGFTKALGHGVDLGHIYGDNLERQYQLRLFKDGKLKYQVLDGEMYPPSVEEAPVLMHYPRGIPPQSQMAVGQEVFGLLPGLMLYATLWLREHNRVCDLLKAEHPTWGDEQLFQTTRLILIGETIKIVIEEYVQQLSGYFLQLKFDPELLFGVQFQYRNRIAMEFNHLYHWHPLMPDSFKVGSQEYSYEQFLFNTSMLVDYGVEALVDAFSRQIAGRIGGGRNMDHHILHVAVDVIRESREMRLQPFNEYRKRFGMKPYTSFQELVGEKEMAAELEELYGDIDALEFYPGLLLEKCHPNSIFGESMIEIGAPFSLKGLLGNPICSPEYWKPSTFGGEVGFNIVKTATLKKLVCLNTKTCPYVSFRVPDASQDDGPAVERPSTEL

The inhibition is the percentage by which the read-out fell short of the control. As for `COc1ccc(C2=NOC(c3cccc(Cl)c3)C2C(=O)c2ccc(O)c(C(=O)O)c2)cc1` (configuration not stated), the result in assay [1] and in assay [3] was inactive. Besides, the growth at 100 µM in [2] was determined as 73%. Also, the Activity entry is “Dose-dependent effect” in [4] and 1460 pg/mL in assay [8]. In addition, the “fold change (FC)” value in [5] is reported as 1.25; in [6], 1.2; in assay [7], 4. The compound further registered an inhibition in assay [9] of 39%. For the same compound, the outcome in assay [10] and in assay [11] was Active.

On to `O=C(O)c1cc(C(=O)C2C(c3ccc(Cl)cc3)=NOC2c2ccc(Br)cc2)ccc1O` (configuration not stated), for which, in assay [2], the growth at 100 µM turned out to be 6%. Besides, the outcome in assay [5] was inactive.

In the case of `O=C(O)c1cc(C(=O)C2C(c3cccc(Cl)c3)=NOC2c2cccc(Cl)c2)ccc1O` (configuration not stated), the growth at 100 µM in assay [2] stood at 42%. Also, the outcome in assay [5] was Active.

In the case of `COc1ccc(C2=NOC(c3ccc(O)cc3)C2C(=O)c2ccc(O)c(C(=O)O)c2)cc1` (configuration not stated), the growth at 100 µM in assay [2] was 8%.

Regarding `O=C(O)c1cc(C(=O)C2C(c3cccc(Cl)c3)=NOC2c2ccc(O)cc2)ccc1O` (configuration not stated), in [2], the growth at 100 µM is 0%. Also, the outcome in [5] was inactive.

On to `O=C(O)c1cc(C(=O)C2C(c3cccc(Cl)c3)=NOC2c2ccc(Br)cc2)ccc1O` (configuration not stated), for which the growth at 100 µM in [2] came out at 12%. The result in [5] was inactive.

For the compound `COc1ccc(C2ON=C(c3cccc(Cl)c3)C2C(=O)c2ccc(O)c(C(=O)O)c2)cc1` (configuration not stated), in [2], the growth at 100 µM is 9%. In addition, in [5], the result was inactive.

On to `COc1ccc(C2ON=C(c3ccc(Cl)cc3)C2C(=O)c2ccc(O)c(C(=O)O)c2)cc1` (configuration not stated), for which the growth at 100 µM in assay [2] is 11%. Moreover, in [5], the result was inactive.

For the compound `O=C(O)c1cc(C(=O)C2C(c3ccc(Cl)cc3)=NOC2c2ccc(Cl)cc2)ccc1O` (configuration not stated), the growth at 100 µM in assay [2] amounted to 9%. Moreover, the outcome in assay [5] was inactive.

On to `COc1ccc(C2=NOC(c3ccccc3)C2C(=O)c2ccc(O)c(C(=O)O)c2)c(OC)c1` (configuration not stated), for which, in assay [2], the growth at 100 µM came to 0%.

Values taken from ChEMBL document CHEMBL3779851, “Synthesis and biological evaluation of salicylic acid conjugated isoxazoline analogues on immune cell proliferation and angiogenesis” (2016).
